Data published in ChEMBL document CHEMBL1149077, “Synthesis and evaluation of a novel series of pseudo-cinnamic derivatives as antituberculosis agents” (2009).
≈ marks a conversion by molar mass, not a printed value.

What follows are compounds tested on Mycobacterium tuberculosis (assay: Antitubercular activity against Mycobacterium tuberculosis H37Rv after 6 days by MTT reduction assay). Conditions: 144 h.
Assay type: functional
Method in brief: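 Strain H37Rv tested in 7H9 broth across serial twofold compound dilutions, bacilli added to each well. Incubated 6 days, then MTT (1 mg/mL) added for one further day. Formazan solubilized and absorbance read at 570 nm. MIC taken as lowest concentration inhibiting growth, with untreated bacilli serving as growth control.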

First: COc1ccc(/C=C/C(=O)Nc2ccccn2)cc1OC
Second: COc1ccc(/C=C/C(=O)Nc2ccccn2)cc1
The MIC of the first is 2-fold higher: 125 µg/mL (≈ 440 µM) for the first, 63 µg/mL (≈ 248 µM) for the second.

COc1cc(/C=C/C(=O)SCCNC(C)=O)cc(OC)c1O and COc1cc(/C=C/C(=O)SCCNC(C)=O)ccc1O are the same in MIC: 125 µg/mL (≈ 384 µM) for the first, 125 µg/mL (≈ 423 µM) for the second.

COc1ccc(/C=C/C(=O)SCCNC(C)=O)cc1 and CC(=O)NCCSC(=O)/C=C/c1ccc(O)cc1 are the same in MIC: 63 µg/mL (≈ 226 µM) for the first, 63 µg/mL (≈ 237 µM) for the second.

Compared with COc1cc(/C=C/C(=O)NCCc2c[nH]c3ccccc23)ccc1O, COc1ccc(/C=C/C(=O)NCCc2c[nH]c3ccccc23)cc1 is 62-fold higher in MIC: 8 µg/mL (≈ 23.8 µM) for the first, 500 µg/mL (≈ 1560 µM) for the second.

Compared with CC(=O)NCCNC(=O)/C=C/c1ccc(OCC=C(C)C)cc1, CC(=O)NCCNC(=O)/C=C/c1ccc(OC/C=C(\C)CCC=C(C)C)cc1 is 630-fold lower in MIC: 63 µg/mL (≈ 199 µM) for the first, 0.1 µg/mL (≈ 0.26 µM) for the second.

O=C(/C=C/c1ccc(O)cc1)Sc1ccccc1 and COc1cc(/C=C/C(=O)Sc2ccccc2)ccc1O are the same in MIC: 8 µg/mL (≈ 31.2 µM) for the first, 8 µg/mL (≈ 27.9 µM) for the second.

First: CC(C)=CCOc1ccc(/C=C/C(=O)Nc2ccccn2)cc1
Second: CC(C)=CCC/C(C)=C/COc1ccc(/C=C/C(=O)Nc2ccccn2)cc1
The MIC of the first is 16-fold higher: 16 µg/mL (≈ 51.9 µM) for the first, 1 µg/mL (≈ 2.66 µM) for the second.

CC(=O)NCCSC(=O)/C=C/c1ccc(OC/C=C(\C)CCC=C(C)C)cc1 and CC(=O)NCCSC(=O)/C=C/c1ccc(OC/C=C(/C)CC/C=C(/C)CCC=C(C)C)cc1 are the same in MIC: 0.6 µg/mL (≈ 1.49 µM) for the first, 0.6 µg/mL (≈ 1.28 µM) for the second.

First: COc1ccc(/C=C/C(=O)NCCNC(C)=O)cc1
Second: CC(=O)NCCSC(=O)/C=C/c1ccc(OCC=C(C)C)cc1
The MIC of the first is higher: > 500 µg/mL for the first, 32 µg/mL (≈ 96 µM) for the second.

Compared with CC(C)=CCOc1ccc(/C=C/C(=O)NCCc2c[nH]c3ccccc23)cc1, CC(C)=CCC/C(C)=C/COc1ccc(/C=C/C(=O)NCCc2c[nH]c3ccccc23)cc1 is 2-fold lower in MIC: 63 µg/mL (≈ 168 µM) for the first, 32 µg/mL (≈ 72.3 µM) for the second.
